Laboratory results: ChEMBL document CHEMBL2086292, “Chalcogenopyrylium compounds as modulators of the ATP-binding cassette transporters P-glycoprotein (P-gp/ABCB1) and multidrug resistance protein 1 (MRP1/ABCC1)” (J Med Chem, 2012)

Experiments:
[1] = target: T1, ATP-dependent translocase ABCB1 (Homo sapiens, UniProt P08183); test: (§1) Induction of ATPase activity of human His10-tagged P-gp expressed in BHK cells assessed as inorganic phosphate release after 30 mins relative to control; format: cell-based; details: bhk, 0.5 h
T1 sequence (P08183 whole entry): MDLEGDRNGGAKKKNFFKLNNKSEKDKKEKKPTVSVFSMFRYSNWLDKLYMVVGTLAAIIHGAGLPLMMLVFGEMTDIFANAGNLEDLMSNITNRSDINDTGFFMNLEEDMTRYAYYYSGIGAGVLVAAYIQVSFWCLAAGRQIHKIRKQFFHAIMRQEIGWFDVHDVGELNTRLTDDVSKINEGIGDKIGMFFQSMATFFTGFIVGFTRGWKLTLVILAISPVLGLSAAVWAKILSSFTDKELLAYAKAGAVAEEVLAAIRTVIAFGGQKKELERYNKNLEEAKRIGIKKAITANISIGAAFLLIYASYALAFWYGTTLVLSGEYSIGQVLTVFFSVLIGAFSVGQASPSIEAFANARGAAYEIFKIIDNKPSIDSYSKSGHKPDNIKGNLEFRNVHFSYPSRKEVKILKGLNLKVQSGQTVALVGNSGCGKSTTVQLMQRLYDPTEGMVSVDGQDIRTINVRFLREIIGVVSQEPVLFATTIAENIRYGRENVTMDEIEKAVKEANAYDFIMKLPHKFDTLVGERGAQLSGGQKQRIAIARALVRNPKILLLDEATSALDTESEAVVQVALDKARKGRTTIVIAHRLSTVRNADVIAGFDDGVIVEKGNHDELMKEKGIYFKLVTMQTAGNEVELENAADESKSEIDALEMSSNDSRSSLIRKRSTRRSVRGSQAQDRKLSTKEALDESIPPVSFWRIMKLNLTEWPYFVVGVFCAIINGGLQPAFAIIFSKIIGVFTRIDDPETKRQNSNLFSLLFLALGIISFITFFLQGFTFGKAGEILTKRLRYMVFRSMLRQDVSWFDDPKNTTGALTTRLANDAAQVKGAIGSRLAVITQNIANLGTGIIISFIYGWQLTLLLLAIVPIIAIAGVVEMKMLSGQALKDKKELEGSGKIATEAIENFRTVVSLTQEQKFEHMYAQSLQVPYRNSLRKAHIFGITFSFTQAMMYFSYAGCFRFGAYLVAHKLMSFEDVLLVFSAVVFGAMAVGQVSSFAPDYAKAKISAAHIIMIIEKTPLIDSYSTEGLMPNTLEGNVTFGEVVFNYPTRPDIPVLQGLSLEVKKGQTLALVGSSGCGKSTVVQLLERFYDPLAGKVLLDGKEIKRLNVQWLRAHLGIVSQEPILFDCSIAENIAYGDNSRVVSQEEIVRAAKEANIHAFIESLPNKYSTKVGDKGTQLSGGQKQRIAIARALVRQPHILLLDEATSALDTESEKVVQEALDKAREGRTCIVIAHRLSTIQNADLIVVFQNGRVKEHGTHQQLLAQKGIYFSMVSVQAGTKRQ
Method in brief: (§2)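 Human P-gp with C-terminal His10 tag, stably expressed in BHK cells, purified by Ni-chelate chromatography and mixed 1:1 with 10 mg/mL sheep brain phosphatidylethanolamine in TBS (10 mM Tris/HCl pH 7.4, 150 mM NaCl), then sonicated. Compound titrated, 30 min at 37 °C. Inorganic phosphate released from ATP measured. Vmax expressed as fold over basal activity; KM is the concentration giving half-maximal stimulation.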

[2] = target: T2, MRP1 (Multidrug resistance-associated protein 1) (Homo sapiens, UniProt P33527); test: Inhibition of human MRP1 mediated uptake of [3H]E2-17betaG in HEK cell membrane vesicles at 30 uM by liquid scintillation counting relative to control; format: cell membranes, HEK293; details: HEK cell membrane vesicles with human MRP1, probe [3H]E2-17betaG
T2 sequence (P33527 whole entry): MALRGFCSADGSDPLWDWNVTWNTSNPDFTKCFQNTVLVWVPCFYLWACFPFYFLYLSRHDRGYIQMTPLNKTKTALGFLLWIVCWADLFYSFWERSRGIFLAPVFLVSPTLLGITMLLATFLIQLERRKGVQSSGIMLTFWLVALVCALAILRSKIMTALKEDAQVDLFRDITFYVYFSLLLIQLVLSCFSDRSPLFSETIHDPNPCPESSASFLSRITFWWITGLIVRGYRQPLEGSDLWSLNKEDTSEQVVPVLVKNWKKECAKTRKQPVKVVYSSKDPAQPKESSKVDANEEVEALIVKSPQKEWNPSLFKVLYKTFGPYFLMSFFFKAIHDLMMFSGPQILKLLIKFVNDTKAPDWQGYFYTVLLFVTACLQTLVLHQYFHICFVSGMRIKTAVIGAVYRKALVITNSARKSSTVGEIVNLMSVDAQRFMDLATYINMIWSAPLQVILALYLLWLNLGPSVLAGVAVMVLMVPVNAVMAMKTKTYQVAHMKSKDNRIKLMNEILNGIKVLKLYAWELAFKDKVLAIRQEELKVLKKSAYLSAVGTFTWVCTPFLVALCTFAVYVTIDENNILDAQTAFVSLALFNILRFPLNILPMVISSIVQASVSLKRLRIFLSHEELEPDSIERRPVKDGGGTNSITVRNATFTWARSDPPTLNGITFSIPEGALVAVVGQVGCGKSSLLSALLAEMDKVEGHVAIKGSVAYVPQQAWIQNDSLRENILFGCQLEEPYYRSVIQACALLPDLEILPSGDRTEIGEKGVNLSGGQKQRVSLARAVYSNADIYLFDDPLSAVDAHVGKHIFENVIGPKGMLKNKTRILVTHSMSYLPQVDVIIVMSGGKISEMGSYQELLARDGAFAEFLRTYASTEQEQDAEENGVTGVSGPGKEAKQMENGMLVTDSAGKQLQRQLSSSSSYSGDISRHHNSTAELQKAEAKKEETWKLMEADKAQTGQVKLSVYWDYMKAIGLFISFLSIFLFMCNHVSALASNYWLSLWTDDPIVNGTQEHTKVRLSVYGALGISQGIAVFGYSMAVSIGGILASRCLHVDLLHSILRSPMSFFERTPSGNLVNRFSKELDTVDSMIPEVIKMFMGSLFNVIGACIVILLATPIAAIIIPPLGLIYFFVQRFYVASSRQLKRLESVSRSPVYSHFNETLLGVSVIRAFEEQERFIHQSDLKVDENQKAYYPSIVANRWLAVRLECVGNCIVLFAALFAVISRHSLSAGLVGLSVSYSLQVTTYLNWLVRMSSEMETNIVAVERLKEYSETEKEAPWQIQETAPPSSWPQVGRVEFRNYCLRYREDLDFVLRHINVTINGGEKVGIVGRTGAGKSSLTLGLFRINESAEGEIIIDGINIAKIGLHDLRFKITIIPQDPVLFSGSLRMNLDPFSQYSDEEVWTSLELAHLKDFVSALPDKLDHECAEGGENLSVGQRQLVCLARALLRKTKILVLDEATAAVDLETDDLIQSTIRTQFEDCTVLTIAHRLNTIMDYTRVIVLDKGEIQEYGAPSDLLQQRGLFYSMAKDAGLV
Method in brief: (§3)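 Inside-out membrane vesicles from HEK cells stably transfected with human MRP1. Vesicle protein (2 μg) incubated in Tris-sucrose buffer pH 7.4 with 400 nM [3H]E2-17βG, 4 mM ATP or AMP and 10 mM MgCl2, 3 min at 37 °C, in duplicate; DMSO ≤1% final. Stopped by ice-cold dilution and rapid filtration, then scintillation counted. ATP-dependent uptake taken as ATP minus AMP values; inhibition reported as percent.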

[3] = target: P-gp (ABCB1) (Homo sapiens, UniProt P08183); test: as §1; format: cell-based; details: human His10-tagged P-gp expressed in BHK cells, read-out: FC; method in brief: as §2
Sequence of P-gp (ABCB1) (P08183 whole entry): as the sequence (P08183 whole entry) above

[4] = target: T2, MRP1 (Multidrug resistance-associated protein 1); test: Inhibition of human MRP1-mediated uptake of [3H]E2-17betaG in HEK cell membrane vesicles at 1 uM by liquid scintillation counting relative to control; format: cell membranes, HEK293; details: HEK cell membrane vesicles with human MRP1, probe [3H]E2-17betaG; method in brief: as §3
[5] = target: T2, MRP1 (Multidrug resistance-associated protein 1); test: Inhibition of human MRP1-mediated uptake of [3H]E2-17betaG in HEK cell membrane vesicles at 10 uM by liquid scintillation counter; format: cell membranes, HEK293; details: HEK cell membrane vesicles with human MRP1, probe [3H]E2-17betaG; method in brief: as §3
[6] = tested on: P-glycoprotein (MDR1); test: P-glycoprotein-mediated transport in MDCK2-MDR1 cells assessed as permeability across basolateral to apical side at 5 uM after 1 hr; details: dog, MDCK-MDR1
[7] = Octanol-water partition coefficient, log P of the compound in PBS at pH 7.4 after 1 hr by shake flask method; format: physicochemical
Method in brief: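 Shake-flask method: saturated n-octanol solution shaken with an equal volume of PBS pH 7.4 for 3–5 min, then left to settle 1 h at 23 °C. Concentration in each layer measured spectrophotometrically.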

[8] = Normalized ratio of the compound assessed as ratio of PBA/AB in absence of LSN 335984 to ratio of PBA/AB in presence of LSN 335984 in MDCK2-MDR1 cells at 5 uM after 1 hr; format: ADME, cell-based, Canis lupus familiaris; details: dog, mdck-mdr1, 1 h
Method in brief: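 MDCKII-MDR1 cells seeded at 50000 cells/cm² on Transwell filters, used on day 6. Preincubated 30 min with 4.3 mg/mL BSA in DPBSH, with or without 5 μM LSN 335984. Compound (5 μM) added to the apical or basolateral donor chamber and incubated 1 h at 37 °C with nutation. Donor and receiver samples quantified by LC-MS/MS. AB and BA permeabilities calculated. Normalized ratio is the BA/AB ratio without inhibitor divided by the ratio with inhibitor.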

[9] = tested on: MDCK-II; test: Inhibition of P-gp expressed in MDCK2-MDR1 cells at 25 uM by calcein AM accumulation assay relative to LSN 335984; format: cell-based
Method in brief: (§4)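 MDCKII cells transfected with wild-type human MDR1, seeded at 40000 cells/well and used on day 4. Washed in DPBS with 10 mM HEPES pH 7.4, then compound in the same buffer 30 min at 37 °C. Replaced with compound plus 0.5 μg/mL calcein AM for a further 20 min. Fluorescence read at Ex 485/Em 530 nm. Signal expressed relative to 5 μM LSN 335984, taken as complete inhibition; vehicle 0.25% DMSO. IC50 from 1:1 serial dilutions by variable-slope sigmoidal fit.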

[10] = tested on: P-glycoprotein (MDR1); test: P-glycoprotein-mediated transport in MDCK2-MDR1 cells assessed as permeability across apical to basolateral side at 5 uM after 1 hr; details: dog, MDCK-MDR1
[11] = tested on: MDCK-II; test: Inhibition of P-gp expressed in MDCK2-MDR1 cells at 5 uM by calcein AM accumulation assay relative to LSN 335984; format: cell-based; method in brief: as §4
[12] = target: T2, MRP1 (Multidrug resistance-associated protein 1); test: Inhibition of human MRP1 mediated uptake of [3H]E2-17betaG in HEK cell membrane vesicles at 5 uM by liquid scintillation counting relative to control; format: cell membranes, HEK293; details: HEK cell membrane vesicles with human MRP1, probe [3H]E2-17betaG
Method in brief: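 Inside-out vesicles from stably transfected HEK-MRP1 cells (2 μg protein) in Tris-sucrose buffer pH 7.4 with [³H]E₂17βG 400 nM, ATP or AMP 4 mM, MgCl₂ 10 mM, 3 min at 37 °C, compound at 5 μM; DMSO ≤1%; stopped by ice-cold dilution, rapid filtration, scintillation counting; ATP-dependent uptake = ATP minus AMP; duplicate wells.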

[13] = target: T1, ATP-dependent translocase ABCB1; test: Inhibition of VER-stimulated human His10-tagged P-gp ATPase activity expressed in BHK cells after 15 mins; format: cell-based
[14] = Inhibition of P-gp expressed in MDCK2-MDR1 cells by calcein AM accumulation assay; format: cell-based; details: MDCK-II
Method in brief: as §4, with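 “min.” for “min. Fluorescence read at Ex 485/Em 530 nm. Signal expressed relative to 5 μM LSN 335984, taken as complete inhibition; vehicle 0.25% DMSO.”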

[15] = Inhibition of P-gp mediated [3H]VIN efflux in MDCK2-MDR1 cells by scintillation counter; format: cell-based; details: MDCK-II
Method in brief: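 MDCKII-MDR1 monolayers on Transwell filters, used on day 6. Rinsed in DPBSH, then preincubated 30 min at 37 °C with compound ([…]) in BSA/DPBSH. [3H]vinblastine (0.25 μCi/mL) plus compound added basolaterally and fresh compound solution added apically. Apical buffer replaced every 10 min; apical radioactivity counted by scintillation. IC50 fitted.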

inhibition at 30 µM [2] [%]	fold induction at 0.5 h [3]	inhibition at 1 µM [4] [%]	SMILES	also measured
71	–	–	CC(C)(C)c1cc(-c2ccc(C(=S)N3CCCCC3)s2)cc(C(C)(C)C)[s+]1.F[P-](F)(F)(F)(F)F	fold change (FC) [1]: 4.4
50	6.9	–	CN(C)c1ccc(-c2cc(-c3ccccc3)cc(C(C)(C)C)[s+]2)cc1	–
–	5.5	0	CC(C)(C)c1cc(-c2ccc(C(=O)N3CCCCC3)s2)cc(C(C)(C)C)[s+]1.F[P-](F)(F)(F)(F)F	inhibition at 10 µM [5]: 11%; Papp B-A at 1 h, 5 µM [6]: 5.9 ×10⁻⁶ cm/s; logD at 1 h [7]: 0.2; Ratio [8]: 10; inhibition [9]: < 7%; Papp A-B at 1 h, 5 µM [10]: 0.38 ×10⁻⁶ cm/s
34	7.9	–	CCN(CC)C(=O)c1ccccc1-c1cc(C(C)(C)C)[s+]c(C(C)(C)C)c1	inhibition [11]: 0%; inhibition [9]: 0%
33	2.9	–	CC(C)(C)c1cc(-c2ccccc2)cc(C(C)(C)C)[s+]1	inhibition [11]: 0%; inhibition [9]: 1%
–	6.6	0	CN(C)c1ccc(-c2cc(-c3ccc(C(=O)N4CCCCC4)s3)cc(C(C)(C)C)[s+]2)cc1.F[P-](F)(F)(F)(F)F	inhibition at 10 µM [5]: 59%; Papp B-A at 1 h, 5 µM [6]: 2.2 ×10⁻⁶ cm/s; logD at 1 h [7]: 1.4; Ratio [8]: 4; IC50 [14]: 18 µM; Papp A-B at 1 h, 5 µM [10]: 0.56 ×10⁻⁶ cm/s
31	5.9	–	CCN(CC)C(=O)c1ccccc1-c1cc(C(C)(C)C)[se+]c(C(C)(C)C)c1	–
–	6	18	CN(C)c1ccc(-c2cc(-c3ccc(C(=O)N4CCCCC4)s3)cc(-c3ccc(N(C)C)cc3)[s+]2)cc1.F[P-](F)(F)(F)(F)F	inhibition at 10 µM [5]: 78%; Papp B-A at 1 h, 5 µM [6]: 62 ×10⁻⁶ cm/s; IC50 [15]: 5.9 µM; logD at 1 h [7]: 2.1; Ratio [8]: 79; IC50 [14]: 24 µM; Papp A-B at 1 h, 5 µM [10]: 0.17 ×10⁻⁶ cm/s
96	10.1	–	CN(C)c1ccc(-c2cc(-c3ccc(N(C)C)cc3)[se+]c(C(C)(C)C)c2)cc1	–
–	–	0	Cc1cc(-c2ccccc2)[s+]c(-c2ccccc2)c1	–

SMILES	inhibition at 30 µM [2] [%]	fold induction at 0.5 h [3]	inhibition at 1 µM [4] [%]	also measured
Nc1ccc(-c2cc(-c3ccc(N4CCOCC4)cc3)cc(-c3ccc(N)cc3)[te+]2)cc1	–	–	8	–
Nc1ccc(-c2cc(-c3ccc(N4CCOCC4)cc3)cc(-c3ccccc3)[te+]2)cc1	96	4.5	–	–
Cc1cc(-c2ccc(N(C)C)cc2)cc(-c2ccc(N(C)C)cc2)[se+]1	–	1.4	15	–
CC(C)(C)c1cc(-c2ccccc2)cc(C(C)(C)C)[se+]1	–	1.4	0	–
CC(C)(C)c1cc(-c2ccc(C(=O)O)s2)cc(C(C)(C)C)[se+]1	–	< 1.4	–	inhibition at 5 µM [12]: 15%; IC50 [13]: 111 µM
Cc1cc(C(C)(C)C)[se+]c(C(C)(C)C)c1	0	–	–	–
